# Data: ChEMBL document CHEMBL1667795, “Phosphonic pseudopeptides as human neutrophil elastase inhibitors--a combinatorial approach” (Bioorg Med Chem, 2011)
# Activity calls are given as the source filed them. The calls are words filed in the database; no cut-off is given here.
# Tests used:
# [1] = Inhibition of trypsin at 2.5 uM after 30 mins relative to control
# How it was run: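 Trypsin (final 2.5 nM) preincubated 30 min at 37 °C with 2.5 µM inhibitor in 0.1 M HEPES, 0.01 M CaCl2, pH 7.5. Bzl-Arg-AFC added, fluorescence read at Ex 380/Em 505 nm. Percent inhibition relative to the control sample.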
# [2] = target: T1, Neutrophil elastase (Homo sapiens) (UniProt P08246); assay: Inhibition of human neutrophil elastase after 15 mins
# T1 sequence (whole entry): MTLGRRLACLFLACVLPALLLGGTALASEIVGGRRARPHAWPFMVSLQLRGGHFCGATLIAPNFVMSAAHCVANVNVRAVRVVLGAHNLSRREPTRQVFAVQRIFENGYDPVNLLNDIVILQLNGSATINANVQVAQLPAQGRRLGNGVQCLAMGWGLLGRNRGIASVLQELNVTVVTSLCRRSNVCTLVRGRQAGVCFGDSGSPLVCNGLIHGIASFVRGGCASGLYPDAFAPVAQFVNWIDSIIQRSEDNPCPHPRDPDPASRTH
# [3] = Inhibition of chymotrypsin at 2.5 uM after 30 mins relative to control
# How it was run: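 Suc-Ala-Ala-Pro-Phe-AMC then added, fluorescence read at Ex 350/Em 460 nm. Inhibition given as percent of enzyme activity relative to the control sample.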
# [4] = Cytotoxicity against HGF at 250 uM after 48 hrs by MTT assay; format: cell-based; conditions: human, HGF cells; read-out: INH
# How it was run: (§1)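 Human gingival fibroblasts isolated from healthy gingival biopsies, grown in DMEM with 10% FBS, glutamine and penicillin/streptomycin at 37 °C, 5% CO2. Seeded 1 × 10^4 cells/well, attached overnight, then exposed 48 h to inhibitor diluted in medium from DMSO stocks; DMSO-only controls. MTT read at 570 nm, viability expressed as percent of untreated control.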
# [5] = Cytotoxicity against HGF at 500 uM after 48 hrs by MTT assay; format: cell-based; conditions: human; how it was run: as §1
# A549 [6] = assay: Cytotoxicity against human A549 cells at 250 uM after 48 hrs by MTT assay; format: functional; conditions: A549, 48 h
# How it was run: (§2)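 A549 lung cancer cells kept at 37 °C, 5% CO2, harvested by trypsinization and PBS wash. Seeded 1 × 10^4 cells/well, attached overnight, then 48 h with inhibitor diluted in medium from DMSO stocks; DMSO-only controls. MTT absorbance at 570 nm, growth as percent of untreated control, mean ± one SD.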
# A549 [7] = assay: Cytotoxicity against human A549 cells at 125 to 500 uM after 48 hrs by MTT assay; format: functional; how it was run: as §2
# A549 [8] = assay: Cytotoxicity against human A549 cells at 500 uM after 48 hrs by MTT assay; format: functional; conditions: A549, 48 h; how it was run: as §2
Structure (SMILES),inhibition [1],kinact/Ki (second-order inactivation rate constant) [2] [M⁻¹ s⁻¹],inhibition [3],"cytotoxicity at 48 h, 250 µM [4] [%]",Activity [5],inhibition at 250 µM (A549 [6]) [%],inhibition (INH) (A549 [7]) [%],inhibition at 500 µM (A549 [8]) [%]
COc1ccc([C@H](OC(=O)[C@H](CCSC)NC(=O)OCc2ccccc2)C(=O)N[C@H](C(C)C)P(=O)(Oc2ccc(SC)cc2)Oc2ccc(SC)cc2)cc1OC,inactive,3800,22%,,,,,
CCCCCC(=O)N1CCN([C@H](C(=O)N[C@H](C(C)C)P(=O)(Oc2ccc(SC)cc2)Oc2ccc(SC)cc2)c2ccc([N+](=O)[O-])cc2)CC1,inactive,140,inactive,,,,,
CSCC[C@H](NC(=O)OCc1ccccc1)C(=O)O[C@H](C(=O)N[C@H](C(C)C)P(=O)(Oc1ccc(SC)cc1)Oc1ccc(SC)cc1)C(C)C,inactive,5050,15%,,,,,
CSCC[C@H](NC(=O)OCc1ccccc1)C(=O)O[C@@H](CC(C)C)C(=O)N[C@H](C(C)C)P(=O)(Oc1ccc(SC)cc1)Oc1ccc(SC)cc1,inactive,4400,inactive,,,,,
CSCC[C@H](NC(=O)OCc1ccccc1)C(=O)O[C@@H](Cc1ccccc1)C(=O)N[C@H](C(C)C)P(=O)(Oc1ccc(SC)cc1)Oc1ccc(SC)cc1,inactive,605,inactive,,,,,
CSCC[C@H](NC(=O)OCc1ccccc1)C(=O)O[C@H](C(=O)N[C@H](C(C)C)P(=O)(Oc1ccc(Cl)cc1)Oc1ccc(Cl)cc1)c1ccc([N+](=O)[O-])cc1,inactive,165,inactive,,,,,
CSCC[C@H](NC(=O)OCc1ccccc1)C(=O)O[C@@H](CCSC)C(=O)N[C@H](C(C)C)P(=O)(Oc1ccc(SC)cc1)Oc1ccc(SC)cc1,inactive,5900,14%,,,,,
CSCC[C@H](NC(=O)OCc1ccccc1)C(=O)O[C@@H](CCc1ccccc1)C(=O)N[C@H](C(C)C)P(=O)(Oc1ccc(Cl)cc1)Oc1ccc(Cl)cc1,inactive,1620,inactive,,,,,
CSCC[C@H](NC(=O)OCc1ccccc1)C(=O)O[C@H](C(=O)N[C@H](C(C)C)P(=O)(Oc1ccc(Cl)cc1)Oc1ccc(Cl)cc1)C(C)C,inactive,20500,15%,,,,,
CSCC[C@H](NC(=O)OCc1ccccc1)C(=O)O[C@H](C(=O)N[C@H](C(C)C)P(=O)(Oc1ccc(SC)cc1)Oc1ccc(SC)cc1)c1ccc([N+](=O)[O-])cc1,inactive,430,inactive,,,,,
CCCCN(C(=O)CNC(=O)OCc1ccccc1)[C@@H](CCc1ccccc1)C(=O)N[C@H](C(C)C)P(=O)(Oc1ccc(SC)cc1)Oc1ccc(SC)cc1,inactive,1420,15%,10,Toxic,70,50,
CCCCN(C(=O)CNC(=O)OCc1ccccc1)[C@@H](Cc1ccccc1)C(=O)N[C@H](C(C)C)P(=O)(Oc1ccc(SC)cc1)Oc1ccc(SC)cc1,inactive,1360,14%,,,,,
CSCC[C@H](NC(=O)OCc1ccccc1)C(=O)O[C@@H](CC(C)C)C(=O)N[C@H](C(C)C)P(=O)(Oc1ccc(Cl)cc1)Oc1ccc(Cl)cc1,inactive,7250,inactive,,,,,75
CCCCN(C(=O)CNC(=O)OCc1ccccc1)[C@@H](CC(C)C)C(=O)N[C@H](C(C)C)P(=O)(Oc1ccc(SC)cc1)Oc1ccc(SC)cc1,inactive,145,inactive,,,,,
CSCC[C@H](NC(=O)OCc1ccccc1)C(=O)O[C@@H](CCSC)C(=O)N[C@H](C(C)C)P(=O)(Oc1ccc(Cl)cc1)Oc1ccc(Cl)cc1,inactive,40100,inactive,,,25,,60
CSCC[C@H](NC(=O)OCc1ccccc1)C(=O)O[C@@H](CCc1ccccc1)C(=O)N[C@H](C(C)C)P(=O)(Oc1ccc(SC)cc1)Oc1ccc(SC)cc1,inactive,765,inactive,,,,,
CSCC[C@H](NC(=O)OCc1ccccc1)C(=O)O[C@@H](Cc1ccccc1)C(=O)N[C@H](C(C)C)P(=O)(Oc1ccc(Cl)cc1)Oc1ccc(Cl)cc1,inactive,695,inactive,,,,,
COc1ccc([C@H](OC(=O)[C@H](CCSC)NC(=O)OCc2ccccc2)C(=O)N[C@H](C(C)C)P(=O)(Oc2ccc(Cl)cc2)Oc2ccc(Cl)cc2)cc1OC,inactive,165,21%,,,,,
CSCC[C@H](NC(=O)OCc1ccccc1)C(=O)O[C@H](C(=O)N[C@H](C(C)C)P(=O)(Oc1ccc(Cl)cc1)Oc1ccc(Cl)cc1)c1ccc(F)cc1,inactive,215,16%,,,,,
CCCCCC(=O)N1CCN([C@@H](CCSC)C(=O)N[C@H](C(C)C)P(=O)(Oc2ccc(SC)cc2)Oc2ccc(SC)cc2)CC1,inactive,140,,,,,,
CCCCCC(=O)N1CCN([C@H](C(=O)N[C@H](C(C)C)P(=O)(Oc2ccc(SC)cc2)Oc2ccc(SC)cc2)c2ccc(F)cc2)CC1,inactive,330,inactive,,,,,
CCCCCC(=O)N1CCN([C@H](C(=O)N[C@H](C(C)C)P(=O)(Oc2ccc(SC)cc2)Oc2ccc(SC)cc2)c2ccc(OC)c(OC)c2)CC1,inactive,125,inactive,,,,,
CCCCN(C(=O)CNC(=O)OCc1ccccc1)[C@H](C(=O)N[C@H](C(C)C)P(=O)(Oc1ccc(SC)cc1)Oc1ccc(SC)cc1)C(C)C,inactive,495,8%,,,,,
CSCC[C@H](NC(=O)OCc1ccccc1)C(=O)O[C@H](C(=O)N[C@H](C(C)C)P(=O)(Oc1ccc(SC)cc1)Oc1ccc(SC)cc1)c1ccc(F)cc1,inactive,4850,inactive,,,,,
